Only some compounds are listed: those with a hit (about 2.4% of all), similar ones and a draw of the others.
DNMT1 block: human DNMT1 methyltransferase inhibitors, primary screen, biochemical, molecular beacon, fluorescence, HinP1I cleavage, uHTS; 360,000 compounds, 0.83% hits; inhibition (reported as % activation of signal), % at 10 µM; DNA (cytosine-5)-methyltransferase 1 (Homo sapiens), P26358; AID 588458, 2011; in the data active = inhibition above about 50%
LMPTP block: LMPTP phosphatase inhibitors, primary screen, biochemical, fluorescence intensity, uHTS. Low molecular weight phosphotyrosine protein phosphatase (Homo sapiens), P24666. recombinant LMPTP-A, OMFP fluorogenic substrate. inhibition, % at 20 µM. AID 651560, 2012. 360,000 compounds, 0.22% hits;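 active = compounds that cut the enzyme signal by at least half of the control window in the single-dose screen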
Target sequence (P24666 whole entry, looked up): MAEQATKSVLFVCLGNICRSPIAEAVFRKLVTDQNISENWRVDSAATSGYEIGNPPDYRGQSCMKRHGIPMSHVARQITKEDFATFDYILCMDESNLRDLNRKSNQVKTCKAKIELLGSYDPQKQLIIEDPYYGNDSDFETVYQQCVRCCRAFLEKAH
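Assay system: LMPTP-A, protein tyrosine phosphatase of low molecular weight / Medium: pH 6.0 Bis-Tris buffer with DTT and Triton X-100 / Schedule: 50 min enzyme reaction at room temperature, protected from light / Measured by: endpoint fluorescence intensity from OMFP dephosphorylation / Read-out basis: % inhibition relative to no-enzyme and uninhibited control wells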
STEP block: STEP phosphatase inhibitors, primary screen, biochemical, fluorescence intensity, uHTS. Tyrosine-protein phosphatase non-receptor type 5 (Homo sapiens), P54829. recombinant STEP, OMFP fluorogenic substrate. inhibition, % at 20 µM. 360,000 compounds, 0.25% hits. AID 588621, 2011;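 active = inhibition at 20 µM, scaled per plate between control wells, above about 37%, limit read from the data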
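Material: STEP (striatal-enriched tyrosine phosphatase) enzyme, cell-free | Medium: 50 mM Bis-Tris pH 6.0 with 2.5 mM DTT and 0.005% Tween 20 | Read-out: Percent inhibition scaled to no-enzyme and uninhibited-enzyme controls, plate-pattern corrected | Signal: Fluorescence read at 480 nm ex / 540 nm em | Times: 20 min reaction, room temperature, in the dark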
Scp1 inh: Scp-1 phosphatase inhibitors, primary screen, biochemical, colorimetric, uHTS; Carboxy-terminal domain RNA polymerase II polypeptide A small phosphatase 1 (Homo …; Recombinant Scp1, phosphopeptide, malachite green phosphate absorbance; inhibition, % at 20 µM; 340,000 compounds, 0.88% hits;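 active = inhibition above about 50% at 20 µM, limit read from the data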
Target sequence (Q9GZU7 76-261 limits assumed): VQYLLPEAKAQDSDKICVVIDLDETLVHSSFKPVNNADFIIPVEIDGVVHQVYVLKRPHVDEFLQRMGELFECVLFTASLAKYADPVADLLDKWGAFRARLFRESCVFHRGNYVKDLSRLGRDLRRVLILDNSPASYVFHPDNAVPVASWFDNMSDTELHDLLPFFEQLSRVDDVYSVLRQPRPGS
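System: truncated SCP-1 phosphatase (76-261aa); medium: Tris acetate buffer pH 5.5 with MgCl2 and Tween-20; incubation: 45 min room-temperature reaction, 5 min colour, 30 min stabiliser; compound: single 20 µM dose, 1% DMSO; reagent: Phosphorylated 17-residue peptide substrate; read-out: % inhibition at 20 µM; technique: colorimetric free-phosphate detection, absorbance 630 nm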
SUMO1 PPI mod: modulators of SUMO1 protein-protein interactions, primary screen, biochemical, uHTS. Small ubiquitin-related modifier 1 (Homo sapiens), P63165. SUMO1 binding to a labelled peptide, TR-FRET, 1 h. inhibition, % at 20 µM. 360,000 compounds, 0.33% hits; in the data active = inhibition above about 37%
Target sequence (P63165 whole entry, looked up): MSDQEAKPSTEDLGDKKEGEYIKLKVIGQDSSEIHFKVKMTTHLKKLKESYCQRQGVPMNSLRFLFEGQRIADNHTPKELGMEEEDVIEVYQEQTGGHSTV
NadD block: inhibitors of S. aureus NadD, primary screen, biochemical, colorimetric, uHTS; 360,000 compounds, 0.78% hits; Nicotinate-nucleotide adenylyltransferase NadD (Staphylococcus aureus N315); inhibition, % at 20 µM; purified NadD enzyme, colorimetric absorbance read-out; in the data active = inhibition above about 26%
NadD conf: inhibitors of S. aureus NadD, confirmation, biochemical, colorimetric, single concentration; shares compounds with NadD block; purified S. aureus NadD, colorimetric enzyme assay; inhibition, % at 20 µM; 2,000 compounds, 13% hits; AID 624309, 2012; in the data active = inhibition mostly above about 42%, no sharp cut-off; inactive = mostly below about 42%
Hits are given with their value; n = inactive; x = no result shown; ! = a repeat was not active.

SMILES	DNMT1 block	LMPTP block	STEP block	Scp1 inh	SUMO1 PPI mod	NadD block	NadD conf
CCc1nnc(NCC(=O)N2CCc3ccccc32)s1	n	n	n	n	n	45	n
Nc1c(C(=O)NCc2ccco2)c2nc3ccccc3nc2n1CCc1ccc(F)cc1	n	n	n	n	n	38	n
O=C(c1cccc(S(=O)(=O)N2CCN(c3ccc(F)cc3)CC2)c1)N1CCN(c2ccccc2O)CC1	n	n	n	n	n	38	n
O=c1c2c(-c3ccco3)csc2nc(SCc2cn3cccnc3n2)n1-c1ccccc1	n	n	n	n	n	35.7	n
CCCSC(=S)c1c(C)[nH]n(-c2ccccc2)c1=O	n	n	n	n	n	n	x
COC(=O)c1ccc(COC(=O)c2ccccn2)cc1	n	n	n	n	n	n	x
O=C(Nc1c(C(=O)c2ccccc2)oc2ccccc12)c1cc(-c2ccccc2O)n[nH]1	n	n	n	n	n	34	n
COc1cc(/C=C(\C#N)C(=O)NCc2ccccc2)ccc1OCc1ccc(C(=O)O)cc1	n	n	n	n	n	n	x
O=C(Cc1csc(Nc2nc(=S)[nH]c3ccccc23)n1)N1CCN(c2cccc(Cl)c2)CC1	n	n	n	n	n	54.7	n
Cc1ccc(C)n1NC(=O)c1ccc(Cl)cc1Cl	n	n	n	n	n	34	n
OCCC1CN(Cc2cccn2-c2nccs2)CCN1C1CCCCC1 (stereo unspecified)	n	n	n	n	n	n	x
O=C(Nc1ccccc1)N1CCCC2CCCCC21 (stereo unspecified)	n	n	n	n	n	n	x
CCOc1ccc2nc(NC(=O)CN3CCN(CC)CC3)sc2c1	n	n	n	n	n	n	x
Cc1ccc(Cl)cc1N1CCN(C(=O)Cc2csc(Nc3nc(=S)[nH]c4ccccc34)n2)CC1	n	n	n	n	n	63.0	n
CCCCCCC(=O)Nc1cc2c(C)cc(=O)oc2cc1C	n	n	n	n	n	n	x
FC(F)(F)c1ccccc1Cc1c(-c2ccc(Cl)cc2)nc2c3ccccc3ccn12	x	n	x	x	n	33.1	n
CN(C)S(=O)(=O)c1ccc(C(=O)Nc2cc(S(=O)(=O)Nc3ccccc3Cl)ccc2N2CCCCC2)cc1	n	n	n	n	n	29	n
COc1cc(/C=N/NC(=O)Cc2nnc(NC(=O)c3ccccc3)s2)ccc1O	n	n	n	n	n	n	x
O=c1[nH]c(CN2CCc3ccccc32)nc2scc(-c3cccs3)c12	n	n	n	n	n	42	n
O=[N+]([O-])c1ccc(Cl)c(S(=O)(=O)Nc2cccc(-c3ccc(N4CCCC4)nn3)c2)c1	n	n	n	n	n	63	52
Cc1cc(NC(=O)CSc2nnc(-c3ccncc3)n2-c2ccc(F)cc2)no1	n	n	n	n	n	n	x
COCCNC(=O)c1ccc(NC(C)=O)cc1	n	n	n	n	n	n	x
CCc1ccc(CNC(=O)CCCn2c(=O)c3cccn3c3cccnc32)cc1	n	n	n	n	n	n	x
O=C(O)c1cccc(NC(=S)N/N=C/c2ccccc2OCc2cccc(Br)c2)c1	n	n	n	n	n	50.8	71.7
O=C(/C=C/c1ccc2ccccc2n1)c1cc(Cl)ccc1O	n	n	n	n	n	32.6	n
SMILES	DNMT1 block	LMPTP block	STEP block	Scp1 inh	SUMO1 PPI mod	NadD block	NadD conf
Cn1cc(CC(=O)NCc2ccc(F)cc2)c2ccccc21	n	n	n	n	n	n	x
COc1ccc(NC(=O)/C(C#N)=C/c2ccc(-c3ccccc3C(=O)O)o2)cc1	n	n	n	n	n	n	x
CC(C)(C)S(=O)N1Cc2cc(C(=O)Nc3ccc(-c4ccccc4)cc3)nc(-c3cccc(-c4cc5ccccc5o4)c3)c2[C@@H]1CCO (stereo partly specified)	n	n	n	x	n	35	n
Cc1cc2nc(-c3ccc(SCC(=O)Nc4ccc(S(=O)(=O)NC5CC5)cc4)nc3)[nH]c2cc1C	n	n	n	n	n	40	n
COc1ccc(/C=C(\C#N)C(=O)NCC2CCCO2)cc1OC (stereo unspecified)	n	n	n	n	n	n	x
O=c1c2c3c(sc2n(CCN2CCCC2)c(=O)n1Cc1ccco1)CCCCC3	n	n	n	n	n	n	x
c1ccc2cc(-c3cc4ccccn4c3)ccc2c1	n	n	n	n	n	35	n
Oc1ccc(C[C@H]2CNC(=S)N2C[C@H]2CCCN2C[C@H](Cc2ccccc2)N2C[C@H](Cc3ccc(O)cc3)N(CCc3ccccc3)C2=S)cc1	n	n	n	x	n	46	n
Cc1ccc(/C=N/NC(=O)C(O)c2ccccc2)o1 (stereo unspecified)	n	n	n	n	n	n	x
CCOc1ccc(CNC(=O)CS(=O)(=O)Cc2nc(-c3ccc(OC)cc3)oc2C)cc1	n	n	n	n	n	n	x
CN(C)CCCN(C(=O)c1ccc(S(=O)(=O)N2CCc3ccccc32)cc1)c1nc2ccc(Cl)cc2s1	n	n	n	n	n	52	n
Cc1ccc(C(=O)c2oc3ccccc3c2NC(=O)c2cc(-c3cc(C)ccc3O)n[nH]2)cc1	n	n	n	n	n	39	n
S=c1[nH]nc(-c2cc(-c3ccccc3)n[nH]2)n1/N=C/C(Br)=C/c1ccccc1	n	n	n	n	n	62	n
CCOc1cc(/C=C2/C(=O)N(c3ccccc3)N=C2C)ccc1OC(=O)c1ccco1	n	n	n	n	n	n	x
COc1ccc(OC)c(S(=O)(=O)N2CCC(C(=O)NCc3ccccn3)CC2)c1	n	n	n	n	n	n	x
COc1ccccc1C(=O)Nc1ccc2c(c1)nc1n2CCN(C2CCCCC2)C1	60	n	n	n	n	35	n
Cc1cccc(NC(=O)c2cc(NC(=O)c3ccccc3)ccc2N2CCCCC2)c1	n	n	n	n	n	32	n
CCC(CC)c1nnc(NC(=O)c2cccc(S(=O)(=O)N3CCc4ccccc43)c2)s1	n	n	n	n	n	n	x
CCCC1C2C(=O)N(c3ccccc3)C(=O)C2ON1c1ccccc1 (stereo unspecified)	n	n	n	n	n	n	x

Compound activity (PubChem)
